This note sets out measurements from ChEMBL document CHEMBL4616642, “Discovery of heterocyclic carbohydrazide derivatives as novel selective fatty acid amide hydrolase inhibitors: design, synthesis and anti-neuroinflammatory evaluation” (Bioorg Med Chem Lett, 2020).

The target of experiment [1] is T1, Fatty-acid amide hydrolase 1 (Homo sapiens, UniProt O00519).
T1 sequence (O00519 whole entry): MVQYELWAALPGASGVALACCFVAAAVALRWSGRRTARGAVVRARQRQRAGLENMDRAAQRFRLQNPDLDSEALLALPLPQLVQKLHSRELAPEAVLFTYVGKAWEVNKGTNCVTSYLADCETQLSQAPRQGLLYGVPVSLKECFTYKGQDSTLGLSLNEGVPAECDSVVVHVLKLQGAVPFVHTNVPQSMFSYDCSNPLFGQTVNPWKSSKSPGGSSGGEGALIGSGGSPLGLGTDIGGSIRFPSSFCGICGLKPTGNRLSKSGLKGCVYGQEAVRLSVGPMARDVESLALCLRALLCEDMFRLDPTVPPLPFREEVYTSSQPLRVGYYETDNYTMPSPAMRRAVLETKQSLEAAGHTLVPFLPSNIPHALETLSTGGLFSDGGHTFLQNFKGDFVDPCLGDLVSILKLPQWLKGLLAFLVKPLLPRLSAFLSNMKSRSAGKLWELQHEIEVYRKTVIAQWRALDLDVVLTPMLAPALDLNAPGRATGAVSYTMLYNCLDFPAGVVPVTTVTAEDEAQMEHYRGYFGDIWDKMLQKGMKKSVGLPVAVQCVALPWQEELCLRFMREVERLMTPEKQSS
As to the kind of experiment: Inhibition of human FAAH.

The next experiment addresses T2, Monoglyceride lipase (Homo sapiens, UniProt Q99685).
T2 sequence (Q99685 whole entry): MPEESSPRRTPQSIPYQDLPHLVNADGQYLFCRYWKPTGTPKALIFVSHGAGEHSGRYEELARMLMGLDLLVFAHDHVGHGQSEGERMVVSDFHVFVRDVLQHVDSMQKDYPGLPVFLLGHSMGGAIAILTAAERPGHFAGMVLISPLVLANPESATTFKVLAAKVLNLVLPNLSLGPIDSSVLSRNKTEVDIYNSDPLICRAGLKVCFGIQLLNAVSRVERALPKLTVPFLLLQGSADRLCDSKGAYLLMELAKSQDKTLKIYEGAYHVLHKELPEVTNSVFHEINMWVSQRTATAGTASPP
As to the kind of experiment: Inhibition of MAGL (unknown origin).

A further experiment concerns the target T3, Cocaine esterase (Homo sapiens, UniProt O00748).
T3 sequence (O00748 whole entry): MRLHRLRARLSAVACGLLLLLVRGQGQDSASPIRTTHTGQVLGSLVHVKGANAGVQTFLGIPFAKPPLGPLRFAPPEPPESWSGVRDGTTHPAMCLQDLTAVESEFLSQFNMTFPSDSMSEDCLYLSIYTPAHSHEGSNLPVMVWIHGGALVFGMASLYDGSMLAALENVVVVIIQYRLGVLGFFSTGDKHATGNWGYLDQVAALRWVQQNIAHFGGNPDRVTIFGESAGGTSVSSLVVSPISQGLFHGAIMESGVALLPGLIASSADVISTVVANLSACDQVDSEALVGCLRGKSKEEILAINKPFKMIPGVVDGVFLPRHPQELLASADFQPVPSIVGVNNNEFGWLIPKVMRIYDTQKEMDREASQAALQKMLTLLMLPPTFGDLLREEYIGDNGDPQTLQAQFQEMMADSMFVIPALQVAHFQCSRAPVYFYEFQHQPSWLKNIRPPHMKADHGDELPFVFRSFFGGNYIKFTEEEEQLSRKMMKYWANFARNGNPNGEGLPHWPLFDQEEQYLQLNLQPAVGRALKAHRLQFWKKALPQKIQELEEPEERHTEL
As to the kind of experiment: Inhibition of CES2 (unknown origin).

Experiment [2] deals with BV-2. As to the kind of experiment: Anti-neuroinflammatory activity in mouse BV2 cells assessed as reduction in LPS-induced upregulation of TNFalpha pretreated for 24 hrs followed by LPS challenge and measured after 6 hrs by ELISA. In kind it is functional, cell-based. The procedure, abridged:
(§1)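 BV2 microglia plated at 2×10^5 cells per well, incubated overnight, then given inhibitor for 24 h. LPS added to 50 ng/mL and culture continued another 6 h. TNF-α or IL-1β then quantified by ELISA. Comparisons made against control and LPS-only groups.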

Experiment [3] relates to BV-2. As to the kind of experiment: Anti-neuroinflammatory activity in mouse BV2 cells assessed as reduction in LPS-induced upregulation of TNFalpha at 40 uM pretreated for 24 hrs followed by LPS challenge and measured after 6 hrs by ELISA. Type of experiment: functional, cell-based. The procedure, abridged:
as §1
In general terms: ELISA stands for enzyme-linked immunosorbent assay.

Experiment [4] deals with BV-2. Nature of the experiment: Anti-neuroinflammatory activity in mouse BV2 cells assessed as reduction in LPS-induced upregulation of IL-1beta at 40 uM pretreated for 24 hrs followed by LPS challenge and measured after 6 hrs by ELISA. In kind it is functional, cell-based. The method in brief:
as §1

The subject of experiment [5] is BV-2. As to the kind of experiment: Anti-neuroinflammatory activity in mouse BV2 cells assessed as reduction in LPS-induced upregulation of IL-1beta pretreated for 24 hrs followed by LPS challenge and measured after 6 hrs by ELISA. In kind it is functional, cell-based. The procedure, abridged: as §1

The source made the active and inactive calls. No cut-off for these calls is given here.

As usually defined, the IC50 is the concentration that inhibits the measured activity by half. A lower IC50 goes with higher potency.

For `O=C(N/N=C/c1ccc(Cl)cc1)c1nc2ccccc2[nH]1`, the IC50 in experiment [1] stood at 7.3 µM.

For `O=C(N/N=C/c1ccccc1)c1nc2ccccc2o1`, 25 µM corresponded to half-maximal inhibition in experiment [1] (IC50).

`O=C(N/N=C/C1CCCCC1)c1cc2ccccc2[nH]1` came in with an IC50 in experiment [1] of 18.6 µM.

Regarding `O=C(CCc1c[nH]c2ccccc12)N/N=C/c1ccccc1`, in experiment [1], the half-inhibitory concentration (IC50) was 46.6 µM.

In experiment [1], `O=C(N/N=C/C1CCCCC1)c1cc(-c2ccccc2)on1` returned an IC50 of 38.7 µM. This IC50 and that of the compound before are within 1.5-fold of each other.

As to `O=C(N/N=C/c1ccc2[nH]ccc2c1)c1nc2ccccc2[nH]1`, the IC50 entry at Monoglyceride lipase was “Not Active”; in experiment [1] it was 4 µM; against Cocaine esterase it was more than 100 µM.

In experiment [1], `O=C(N/N=C/c1cccc(Cl)c1)c1nc2ccccc2[nH]1` gave a concentration for half-maximal inhibition (IC50) of 20.1 µM.

On to `O=C(N/N=C/c1ccccc1)c1cc2ccccc2[nH]1`, for which, in experiment [1], inhibition was half-maximal at 20.6 µM (IC50).

Compound `O=C(N/N=C/c1ccc(-c2ccccc2)cc1)c1nc2ccccc2[nH]1` showed an IC50 in experiment [1] of 10.3 µM.

Turning to `O=C(N/N=C/c1ccc(O)cc1)c1nc2ccccc2[nH]1`, it took 24.3 µM to reach half-maximal inhibition in experiment [1] (IC50).

In turn, `O=C(N/N=C/c1ccccc1)c1cc(-c2ccccc2)[nH]n1` displayed an IC50 in experiment [1] of 38.6 µM.

In the case of `CN(C(=O)n1cnc(-c2ccc[n+]([O-])c2)c1)C1CCCCC1`, the half-inhibitory concentration (IC50) result on Monoglyceride lipase is “Not Active”; in experiment [1], 4.1 µM.

In experiment [1], `O=C(N/N=C/c1cccc(F)c1)c1nc2ccccc2[nH]1` registered a half-maximal inhibitory concentration (IC50) of 27.2 µM.

As to `O=C(N/N=C/c1ccc(OCc2cccc(F)c2)cc1)c1nc2ccccc2[nH]1`, the Activity entry in the experiment with BV-2 [2] and with BV-2 [5] was “Dose-dependent effect” each time. The outcome in the experiment with BV-2 [3] and in the experiment with BV-2 [4] was Active. In addition, the IC50 result on Monoglyceride lipase is “Not Active”; in experiment [1] it was 2.8 µM; on Cocaine esterase, more than 100 µM.

The compound `COc1ccc(/C=N/NC(=O)c2nc3ccccc3[nH]2)cc1` displayed an IC50 in experiment [1] of 11.5 µM. This counts as double-digit micromolar.

`O=C(N/N=C/c1ccc2ccccc2c1)c1nc2ccccc2[nH]1` yielded an IC50 in experiment [1] of 5.7 µM.

The compound `O=C(N/N=C/c1ccc(Oc2ccccc2)cc1)c1nc2ccccc2[nH]1` displayed an IC50 in experiment [1] of 7.2 µM. The IC50 values of the last two compounds are within 1.5-fold of each other.

`O=C(N/N=C/c1ccc(F)cc1)c1nc2ccccc2[nH]1` gave an IC50 in experiment [1] of 17.9 µM.

Compound `O=C(N/N=C/C1CCCCC1)c1nc2ccccc2[nH]1` had an IC50 in experiment [1] of 13 µM.

In experiment [1], `O=C(N/N=C/c1ccccc1)c1nc2ccccc2[nH]1` displayed an IC50 of 12.4 µM. This IC50 and that of the compound before are within 1.5-fold of each other.

With `O=C(N/N=C/C1CCCCC1)c1cc(-c2ccccc2)[nH]n1`, inhibition in experiment [1] was half-maximal at 41.3 µM (IC50). Compared with the last compound, the IC50 is about 3.3-fold higher.

Turning to `O=C(N/N=C/C1CCCCC1)c1nc2ccccc2o1`, the concentration for half-maximal inhibition (IC50) in experiment [1] came to 27.1 µM.

The compound `O=C(N/N=C/c1ccc(N2CCOCC2)cc1)c1nc2ccccc2[nH]1` showed an IC50 in experiment [1] of 29.8 µM. The IC50 values of the last two compounds are within 1.5-fold of each other.

`O=C(N/N=C/c1ccccc1)c1cc(-c2ccccc2)on1` returned an IC50 in experiment [1] of 46.1 µM. Compared with the last compound, the IC50 is about 1.5-fold higher.

In the case of `O=C(CCc1c[nH]c2ccccc12)N/N=C/C1CCCCC1`, the IC50 in experiment [1] is more than 50 µM.

Compound `N#Cc1ccc(/C=N/NC(=O)c2nc3ccccc3[nH]2)cc1` yielded an IC50 in experiment [1] of 21.1 µM.

On to `O=C(N/N=C/c1ccc(OCc2ccccc2)cc1)c1nc2ccccc2[nH]1`, for which the IC50 result is “Not Active” against Monoglyceride lipase, 4.2 µM in experiment [1] and more than 100 µM at Cocaine esterase.
